Only some compounds are listed: those with a hit (about 1.8% of all), similar ones and a draw of the others.
iPSC survival up: enhancers of single-cell hiPSC survival, primary screen, ATPlite luminescence. 100% = ROCK inhibitor wells, 0% = DMSO. survival enhancement, % at 20 µM. 0.044% of 360,000 active; in the data active means survival enhancement above about 18%;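 further: cells exposed to compounds for 16 hours before the ATP read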
Hep lipid drop: inhibitors of hepatocyte lipid droplet formation, primary screen, imaging, high-throughput imaging, BODIPY stain. AML12 mouse hepatocytes, oleate lipid droplets. inhibition, % at 6.5 µM. 0.4% of 240,000 active. AID 1656, 2009;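 active means lipid droplet intensity inhibited by at least 50%, with more than 500 cells counted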
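Material: mouse AML12 hepatocyte cell line, fixed after treatment; Timing: compound with oleate, overnight; Technique: high-content imaging of BODIPY-stained droplets and DAPI nuclei; Probe or stimulus: oleate, 100 µM final; Dosing: compound at 6.5 µM only.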
H9c2 TAG inh: inhibitors of triacylglycerol accumulation, primary screen, cell-based, uHTS, fluorescence, H9c2; H9c2 cells, Nile Red lipid (TAG) fluorescence; cells loaded with 200 µM oleic acid; inhibition, % at 12.5 µM; 0.66% of 230,000 active;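 active means pattern-corrected inhibition of lipid staining of at least 50% with the nuclear-stain viability signal not falling by more than 50%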;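 further: 0% = DMSO wells and 100% = triacsin C control wells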
697 NFkB inh: inhibitors of PMA/ionomycin-induced NF-kB reporter, 697 cells, primary screen, B-cell NF-kB inhibitor project, cell-based, luminescence, uHTS | 697 B-cell NF-kB luciferase reporter, 16 h | inhibition, % at 4 µM | 0.33% of 330,000 active | AID 435022, 2010; in the data active means inhibition above about 35%
Gli-Sufu antag: Gli-Sufu pathway antagonists, primary screen, luciferase luminescence, Sufu-KO-LIGHT cells, uHTS; Sufu-KO-LIGHT fibroblasts, Gli luciferase reporter luminescence; inhibition, % at 5 µM; 0.74% of 340,000 active; AID 588413, 2011;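 active means inhibition above about 55%, limit read from the data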;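 further: 0% = DMSO-treated cells and 100% = wells with medium but no cells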
Jurkat NFkB inh: inhibitors of induced NF-kB luciferase reporter, primary screen, TCR NF-kB activation inhibitor project, cell-based, luminescence, uHTS | Jurkat, PMA/ionomycin-induced NF-kB luciferase reporter | 0.53% of 330,000 active | inhibition, % at 4 µM | AID 435003, 2010; in the data active means inhibition above about 50%
Gli antag conf: Gli-SUFU pathway antagonists, confirmation, single concentration, luciferase luminescence, Sufu-KO-LIGHT cells | 40% of 2,500 active | inhibition, % at 5 µM | shares compounds with Gli-Sufu antag | Gli luciferase reporter;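 active means mean inhibition at 5 µM reaching about 45%, limit read from the data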;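 further: plate controls were DMSO-treated cells for no effect and wells lacking cells for full effect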
Gli cytotox: cytotoxicity in Sufu-KO-LIGHT cells, confirmation, cytotoxicity control for Gli-SUFU antagonist project, cell-based, ATP luminescence, single concentration. cytotoxicity, % at 5 µM. shares compounds with Gli-Sufu antag. AID 651994, 2013. 32% of 2,500 active;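 active means mean cytotoxicity at 5 µM above about 25%, limit read from the data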;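 further: cells exposed to compound overnight for roughly 16 to 18 hours; plate controls were DMSO wells with cells for no effect and medium without cells for full effect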
Wnt3a cs: Wnt3a reporter signal inhibition, confirmation, counter-screen for Gli-SUFU antagonist project, Wnt-LIGHT cells, luminescence, single concentration; shares compounds with Gli-Sufu antag; Wnt3a-driven luciferase reporter; inhibition, % at 6.25 µM; 20% of 2,500 active; AID 651995, 2013;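 active means mean inhibition above about 25%, limit read from the data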
* hit, by the source's call; · = no result given; ! = a repeat was not active.

SMILES	iPSC survival up	Hep lipid drop	H9c2 TAG inh	697 NFkB inh	Gli-Sufu antag	Jurkat NFkB inh	Gli antag conf	Gli cytotox	Wnt3a cs
Cc1cnn2c(C3CC3)ccnc12	2	4	-8	11	58*	0	12	19	-8
Cc1ccc(OCCC(=O)N2CCN(c3ccc(O)cc3)CC2)cc1	-1	-50	-2	-40	54	-19	35	15	0
NS(=O)(=O)c1ccc(CCNc2ncnc3sccc23)cc1	-3	0	-74	26	60*	33	55*	31*	28*
CCn1nnc(NC(=O)C(c2ccccc2)c2ccccc2)n1	0	3	4	6	59*	0	19	13	-7
Cc1cc(NC(=O)c2cc(C)on2)no1	1	8	·	-10	-3	8	·	·	·
COc1ccc(S(=O)(=O)Cc2ccc(C(=O)N3CCN(c4ccc(Cl)cc4)CC3)o2)cc1	-2	·	5	-8	52	16	18	11	-29
Cc1c(C(=O)N2CCN(c3ccccc3)CC2)oc2c(F)cccc12	0	12	-14	-27	4	-14	·	·	·
Cc1onc(-c2ccccc2)c1-c1csc(N/N=C/c2ccccc2Cl)n1	1	11	21	-8	1	2	·	·	·
COc1ccc(C2=NN(CC(=O)Nc3cc(C)ccc3C)C(=O)CC2)cc1	1	21	16	12	6	2	·	·	·
COc1cccc(N2CCN(C(=O)C3CCN(S(=O)(=O)c4ccc5c(c4)oc(=O)n5C)CC3)CC2)c1	0	-7	·	8	61*	-3	30	-2	-8
Cc1ccc(NC(=O)C(C)N=C2NS(=O)(=O)c3ccccc32)cc1F (stereo not drawn)	0	18	4	-19	-4	-31	·	·	·
CC1(C)CC(=O)C2=C(C1)OC(c1ccc(O)cc1)C(C#N)=C2N (stereo not drawn)	2	13	·	-9	51	1	11	2	-6
COc1ccccc1-n1c(=O)c2c3c(sc2n2c(SC)nnc12)CCC3	0	·	8	18	52	4	15	-4	17
CCOC(=O)c1c(NC(=O)CSc2c[nH]c3ccccc23)sc2c1CCCC2	-1	0	-10	-24	-2	38	·	·	·
CC1CCC(C(C)C)C(OC(=O)Cn2c(-c3ccc(Br)cc3)[n+](C)c3ccccc32)C1 (stereo not drawn)	-4	-16	89*	-61	70*!	30	70*	41*	-27
Cc1ccc(CN2CCC(n3nccc3NC(=O)CCOc3ccccc3)CC2)cc1C	0	-10	·	-9	29	6	·	·	·
Cc1cc(C[n+]2cc(Br)ccc2N)c2ncccc2c1	0	-14	4	15	52	37	53*	34*	-3
CC1(c2ccccc2)NC(=O)N(CC(=O)N2CCN(S(=O)(=O)c3cccs3)CC2)C1=O (stereo not drawn)	0	·	0	-14	-9	12	·	·	·
COc1cc(/C=N\Nc2nncn2N)ccc1OC(C)=O	0	2	20	7	3	6	·	·	·
Cc1cc(C)cc(NC(=O)CSc2nc3ccccc3nc2N2CCCCC2)c1	1	36	18	-3	0	31	·	·	·
O=c1c2c([nH]c3ccccc13)CCC2	0	1	·	15	60*	4	30	6	6
Cc1cc(C)n2nc(SCC(=O)c3cc(C)n(-c4cc(C)on4)c3C)nc2n1	4	·	·	-34	55	-4	52*	30*	34*
COc1ccccc1CCNC(=O)c1cc(-c2ccncc2)nc2ccc(Br)cc12	0	9	14	·	67*	·	32	25*	4
COc1ccc(C)cc1NC(=O)CSc1nc2ccccc2nc1N1CCCCC1	4	-1	-11	9	6	4	·	·	·
O=C(Nc1ccc(-c2nc3ccccc3o2)cc1)c1cccnc1	-3	·	11	-196	-56	-100	·	·	·
SMILES	iPSC survival up	Hep lipid drop	H9c2 TAG inh	697 NFkB inh	Gli-Sufu antag	Jurkat NFkB inh	Gli antag conf	Gli cytotox	Wnt3a cs
O=C(O)Cn1nnnc1SCC(=O)Nc1ccccc1F	0	3	-2	5	57*	2	33	0	9
CCCCOc1ccccc1-c1ccccc1CN1[C@@H](C(C)C)COCCS1(=O)=O	-1	·	-12	9	12	·	·	·	·
CNC(=O)Nc1ccc(C2SCCS2)cc1	0	0	6	10	-2	-8	·	·	·
CCc1ccc(OCC(=O)Nc2ccc(-c3cc4ccccc4oc3=O)c(OC)c2)cc1	0	0	·	-25	-12	23	·	·	·
CSc1nnc(-c2ccc([N+](=O)[O-])cc2)o1	4	-1	16	-3	93*	2	24	0	1
CC1CCC(C#N)(N(C)C(=O)CSc2nnc(C3CC3)n2C2CC2)CC1 (stereo not drawn)	0	·	3	4	0	-16	·	·	·
CCC(Oc1ccccc1F)C(=O)Nc1ccc2c(c1)n(C)c(=O)n2C (stereo not drawn)	0	-11	·	-5	52	7	28	-2	7
COC(=O)c1sc(N)c(C(=O)OC)c1CSc1nnnn1C	2	·	11	7	99*	-4	24	2	11
O=C1OCC2=C1C(c1ccc3c(c1)OCO3)c1cc3c(cc1O2)OCO3 (stereo not drawn)	-1	·	28	·	-16	·	·	·	·
Cc1nc2cccc(C)n2c(=O)c1Cl	2	-18	3	26	56*	3	10	16	7
CCCCCn1ccc(=N)cc1	3	·	-43	23	24	24	·	·	·
O=C(COc1ccccc1)Nc1ccc2oc(=O)ccc2c1	0	2	·	6	-17	5	·	·	·
C=C(C)CN(CC)C(=O)CC1C(=O)NCCN1C (stereo not drawn)	0	-1	-2	11	-3	-8	·	·	·
